Measured values as given in ChEMBL document CHEMBL4765231 (J Med Chem, 2016).
Values after ≈ are worked out from the molar mass of the structure shown. Active and inactive are the calls of the source. No cut-off for these calls is given here.

How the values were obtained:
[1] = Ratio of drug concentration in brain to plasma of coronary artery occlusion-induced ischemia-reperfusion injury rabbit model intravenously administered with compound for 30 mins measured by LC-MS/MS analysis; type: ADME, Oryctolagus cuniculus; conditions: brain and plasma, iv, read-out: BPR
Homo sapiens [2] = organism: Homo sapiens; assay: Inhibition of late sodium current channel (unknown origin) at 1 uM at 25 Hz frequency by whole cell patch clamp technique relative to control
Oryctolagus cuniculus [3] = organism: Oryctolagus cuniculus; assay: Cardioprotective activity in New Zealand White rabbit heart assessed as reversal of ATX-II induced late sodium current prolongation in change in duration of monophasic action potential at 90 percent repolarization at 1 uM by electrocardiographic analysis relative to control; type: functional
[4] = Metabolic stability in dog microsomes assessed as half life; type: ADME, Canis lupus familiaris, Microsome
[5] = Solubility of compound in water; type: physicochemical
[6] = Inhibition of late sodium current channel (unknown origin) at 25 Hz frequency by whole cell patch clamp technique; conditions: Homo sapiens
[7] = Metabolic stability in rat microsomes assessed as half life; type: ADME, Microsome
NaV1.1 = NaV1.1 (Homo sapiens, UniProt P35498); assay: Inhibition of NaV1.1 (unknown origin) expressed in cells assessed as inhibition of peak INa current at 10 uM at 25 Hz frequency by whole-cell patch clamp method relative to control; type: cell-based; conditions: cells expressing NaV1.1
In short: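 Whole-cell manual patch clamp on non-cardiac NaV1.x channels, run at room temperature. Series resistance was compensated 90% so the command potential was reached within microseconds.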

[8] = Metabolic stability in human microsomes assessed as half life; type: ADME, Microsome
Homo sapiens [9] = organism: Homo sapiens; assay: Inhibition of L-type calcium channel (unknown origin)
Oryctolagus cuniculus [10] = organism: Oryctolagus cuniculus; assay: Cardioprotective activity in New Zealand rabbit heart assessed as reversal of ATX-II induced late sodium current increase in QT interval by electrocardiographic analysis; type: functional
Oryctolagus cuniculus [11] = assay: Cardioprotective activity in New Zealand rabbit model of LAD coronary artery occlusion-induced ischemia-reperfusion injury assessed as inhibition of ST segment elevation intravenously administered with compound for 30 mins followed by induction of ischemia for 15 mins and subsequent reperfusion for 15 mins by electrocardiographic analysis; type: functional
Oryctolagus cuniculus [12] = organism: Oryctolagus cuniculus; assay: Cardioprotective activity in New Zealand White rabbit heart assessed as reversal of ATX-II induced late sodium current prolongation in change in duration of monophasic action potential at 90 percent repolarization by electrocardiographic analysis relative to control; type: functional, tissue-based
[13] = Inhibition of peak sodium current (unknown origin) by manual patch clamp method; set-up: species or system Homo sapiens
[14] = target: Sodium channel protein type 1 subunit alpha (Homo sapiens, UniProt P35498); assay: Inhibition of peak NaV1.1 (unknown origin) at 10 uM at 10 Hz frequency by manual patch clamp technique
In short: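 Whole-cell manual patch clamp at room temperature, with series resistance compensated 90%.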

Oryctolagus cuniculus [15] = organism: Oryctolagus cuniculus; assay: Cardioprotective activity in New Zealand rabbit model of LAD coronary artery occlusion-induced ischemia-reperfusion injury assessed as inhibition of ST segment elevation at 12 uM for 30 mins followed by induction of ischemia for 15 mins and subsequent reperfusion for 15 mins by electrocardiographic analysis; type: functional; conditions: 1 h, time 60 min
Oryctolagus cuniculus [16] = organism: Oryctolagus cuniculus; assay: Cardioprotective activity in rabbit assessed as decrease in chemically-induced Torsades des Pointes at 14 uM by electrocardiographic analysis; type: functional; set-up: scale not given: the % may be the effect or the level left
NaV1.5 [17] = target: T1, NaV1.5 (Homo sapiens, UniProt Q14524); assay: Inhibition of human NaV1.5 expressed in HEK293 cells assessed as inhibition of peak sodium current measured at frequency 3 Hz at -20 mV resting membrane potential at 3 uM by electrophysiology assay relative to control; type: cell-based; conditions: HEK293 cells expressing human NaV1.5
T1 sequence (Q14524 whole entry): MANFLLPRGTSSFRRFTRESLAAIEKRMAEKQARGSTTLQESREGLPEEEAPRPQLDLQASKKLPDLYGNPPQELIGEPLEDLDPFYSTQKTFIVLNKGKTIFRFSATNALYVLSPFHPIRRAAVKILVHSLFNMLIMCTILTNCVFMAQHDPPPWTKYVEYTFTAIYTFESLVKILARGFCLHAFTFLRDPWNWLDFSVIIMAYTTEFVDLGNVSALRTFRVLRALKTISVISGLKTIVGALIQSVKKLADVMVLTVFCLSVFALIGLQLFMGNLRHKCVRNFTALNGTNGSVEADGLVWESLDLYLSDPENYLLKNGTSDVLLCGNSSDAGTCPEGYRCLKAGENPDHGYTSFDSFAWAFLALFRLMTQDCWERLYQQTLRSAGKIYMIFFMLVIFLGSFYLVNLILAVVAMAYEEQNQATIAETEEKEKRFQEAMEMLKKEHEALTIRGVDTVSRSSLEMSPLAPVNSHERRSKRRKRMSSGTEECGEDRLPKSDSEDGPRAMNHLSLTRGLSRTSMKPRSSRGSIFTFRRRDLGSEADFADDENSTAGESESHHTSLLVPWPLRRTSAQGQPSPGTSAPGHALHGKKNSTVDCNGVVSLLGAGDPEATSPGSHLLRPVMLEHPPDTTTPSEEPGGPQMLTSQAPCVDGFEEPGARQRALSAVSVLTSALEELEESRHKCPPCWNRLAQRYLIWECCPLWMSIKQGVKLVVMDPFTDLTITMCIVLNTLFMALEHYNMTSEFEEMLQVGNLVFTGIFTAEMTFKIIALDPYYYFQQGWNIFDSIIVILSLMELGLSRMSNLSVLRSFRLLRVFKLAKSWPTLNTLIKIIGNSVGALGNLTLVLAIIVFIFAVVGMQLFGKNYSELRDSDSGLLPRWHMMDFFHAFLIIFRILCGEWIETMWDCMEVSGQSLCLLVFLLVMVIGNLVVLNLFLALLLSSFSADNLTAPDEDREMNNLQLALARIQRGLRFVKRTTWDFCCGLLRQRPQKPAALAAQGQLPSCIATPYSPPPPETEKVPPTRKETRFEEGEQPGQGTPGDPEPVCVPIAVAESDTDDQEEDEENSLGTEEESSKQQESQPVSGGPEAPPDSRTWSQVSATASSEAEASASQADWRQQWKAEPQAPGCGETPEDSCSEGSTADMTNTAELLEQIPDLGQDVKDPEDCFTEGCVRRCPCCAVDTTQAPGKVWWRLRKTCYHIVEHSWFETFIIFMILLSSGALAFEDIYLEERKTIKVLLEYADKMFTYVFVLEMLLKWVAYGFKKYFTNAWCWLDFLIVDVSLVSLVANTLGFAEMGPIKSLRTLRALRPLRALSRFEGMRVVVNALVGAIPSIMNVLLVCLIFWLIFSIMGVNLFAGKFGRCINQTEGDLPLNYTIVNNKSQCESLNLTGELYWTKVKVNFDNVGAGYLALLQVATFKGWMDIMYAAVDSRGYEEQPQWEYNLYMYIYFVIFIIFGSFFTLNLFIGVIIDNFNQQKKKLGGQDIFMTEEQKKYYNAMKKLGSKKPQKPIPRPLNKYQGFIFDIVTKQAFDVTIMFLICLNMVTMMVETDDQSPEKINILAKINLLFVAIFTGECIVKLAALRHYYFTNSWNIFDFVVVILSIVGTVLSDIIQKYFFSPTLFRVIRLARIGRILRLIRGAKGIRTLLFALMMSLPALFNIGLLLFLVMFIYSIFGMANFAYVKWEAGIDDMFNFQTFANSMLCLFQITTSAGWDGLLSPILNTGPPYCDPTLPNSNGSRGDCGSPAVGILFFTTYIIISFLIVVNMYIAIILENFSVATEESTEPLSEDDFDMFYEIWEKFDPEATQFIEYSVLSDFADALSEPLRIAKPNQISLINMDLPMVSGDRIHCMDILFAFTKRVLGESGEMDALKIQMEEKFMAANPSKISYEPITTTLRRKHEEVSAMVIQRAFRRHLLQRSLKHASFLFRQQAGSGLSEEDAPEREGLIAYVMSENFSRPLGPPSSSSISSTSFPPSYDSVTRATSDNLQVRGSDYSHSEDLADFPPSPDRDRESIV

[18] = Toxicity in rabbit model of left circumflex artery ligation-induced ischemia assessed as animal death at 1 mg/kg; type: organism-based, Oryctolagus cuniculus; conditions: in vivo
[19] = Toxicity in rabbit model of left circumflex artery ligation-induced ischemia assessed as increase in VT-VF at 1 mg/kg by electrocardiographic analysis; type: organism-based, Oryctolagus cuniculus; conditions: in vivo
NaV1.5 [20] = target: T1, NaV1.5; assay: Inhibition of human NaV1.5 expressed in HEK293 cells assessed as inhibition of peak sodium current measured at frequency 3 Hz at -20 mV resting membrane potential at 1 uM by electrophysiology assay relative to control; type: cell-based; conditions: HEK293 cells expressing human NaV1.5
NaV1.5 [21] = target: T1, NaV1.5; assay: Inhibition of human NaV1.5 expressed in HEK293 cells assessed as inhibition of peak sodium current measured at frequency 3 Hz at -120 mV resting membrane potential at 0.3 uM by electrophysiology assay relative to control; conditions: HEK293 cells expressing human NaV1.5
Oryctolagus cuniculus [22] = organism: Oryctolagus cuniculus; assay: Cardioprotective activity in New Zealand rabbit model of LAD coronary artery occlusion-induced ischemia-reperfusion injury assessed as inhibition of ST segment elevation at 0.52 uM for 30 mins followed by induction of ischemia for 15 mins and subsequent reperfusion for 15 mins by electrocardiographic analysis; type: functional; set-up: scale not given: the % may be the effect or the level left; conditions: time 60 min, 1 h
[23] = Toxicity in New Zealand rabbit model of LAD coronary artery occlusion-induced ischemia-reperfusion injury assessed as effect on ECG interval at 0.28 to 0.52 uM; set-up: species or system Oryctolagus cuniculus; conditions: in vivo, dose 0.28-0.52 µM
Oryctolagus cuniculus [24] = organism: Oryctolagus cuniculus; assay: Cardioprotective activity in New Zealand rabbit model of LAD coronary artery occlusion-induced ischemia-reperfusion injury assessed as inhibition of ST segment elevation at 0.28 uM for 30 mins followed by induction of ischemia for 15 mins and subsequent reperfusion for 15 mins by electrocardiographic analysis; type: functional; set-up: scale not given: the % may be the effect or the level left; conditions: time 60 min, 1 h
[25] = Toxicity in New Zealand rabbit model of LAD coronary artery occlusion-induced ischemia-reperfusion injury assessed as effect on blood pressure at 0.28 to 0.52 uM; set-up: species or system Oryctolagus cuniculus; conditions: in vivo, dose 0.28-0.52 µM
[26] = Toxicity in New Zealand rabbit model of LAD coronary artery occlusion-induced ischemia-reperfusion injury assessed as effect on heart rate at 0.28 to 0.52 uM; set-up: species or system Oryctolagus cuniculus; conditions: in vivo, dose 0.28-0.52 µM

| Structure (SMILES) | inhibition (Homo sapiens [2]) [%] | half-life [4] [h] | IC50 [6] [nM] | half-life [7] [h] | inhibition at 10 µM (NaV1.1) [%] | half-life [8] [h] | further results |
| --- | --- | --- | --- | --- | --- | --- | --- |
| Cc1noc(Cn2ncc3ccc(-c4ccc(OC(F)(F)F)cc4)cc3c2=O)n1 | 39 |  |  |  |  |  | Kp at 0.5 h [1]: 4.4 |
| Cc1noc(Cn2cnc3ccc(-c4ccc(OC(F)(F)F)cc4)cc3c2=O)n1 | 48 |  |  |  |  |  | Kp at 0.5 h [1]: 15 |
| O=C1c2cc(-c3ccc(OC(F)(F)F)cc3)ccc2CCN1Cc1ncccn1 |  | 2.62 | 2310 | 2.5 | 23 | 6.58 | Activity (Oryctolagus cuniculus [3]): 6%; solubility [5]: 60 µM (≈ 24 µg/mL) |
| COc1ccccc1OCC(O)CN1CCN(CC(=O)Nc2c(C)cccc2C)CC1 (stereo unspecified) [RANOLAZINE] |  |  |  |  |  |  | inhibition (Homo sapiens [9]): inactive; Activity (Oryctolagus cuniculus [10]): Active; EC50 (Oryctolagus cuniculus [11]): 8000 nM; IC50 (Oryctolagus cuniculus [12]): 16000 nM; IC50 [13]: 428000 nM; inhibition (INH) [14]: Not Active; inhibition in vivo at 12 µM (Oryctolagus cuniculus [15]): 60%; Activity (Oryctolagus cuniculus [16]): 60% |
| O=C1c2cc(-c3ccc(OC(F)(F)F)cc3)ccc2OCCN1CCc1ncccn1 |  | 1.55 | 1000 | 0.467 | 67 | 0.467 | inhibition at 3 µM (NaV1.5 [17]): 13% |
| O=C1c2cc(-c3ccc(OC(F)(F)F)c(Cl)c3)ccc2OCCN1Cc1ncccn1 |  |  | 770 | 5.63 | 33 | 6.55 | Activity (Oryctolagus cuniculus [3]): 23%; inhibition at 3 µM (NaV1.5 [17]): 15% |
| O=C1c2cc(-c3ccc(C(F)F)cc3)ccc2OCCN1Cc1ncccn1 | 17 |  |  |  |  |  |  |
| O=C1c2cc(-c3ccc(OC(F)F)cc3)ccc2OCCN1Cc1ncccn1 | 13 |  |  |  |  |  |  |
| COc1ccc(-c2ccc3c(c2)C(=O)N(Cc2ncccn2)CCO3)cc1 | 13 |  |  |  |  |  |  |
| CC(=O)Nc1ccnc(CN2CCOc3ccc(-c4ccc(OC(F)(F)F)cc4)cc3C2=O)n1 | 6 |  |  |  |  |  |  |
| O=C1c2cc(-c3ccccc3)ccc2OCCN1Cc1ncccn1 | 18 |  |  |  |  |  |  |
| Nc1ccnc(CN2CCOc3ccc(-c4ccc(OC(F)(F)F)cc4)cc3C2=O)n1 |  |  | 2480 |  | 52 |  | inhibition at 3 µM (NaV1.5 [17]): 37% |
| O=C(NCC1CCCCN1)c1cc(OCC(F)(F)F)ccc1OCC(F)(F)F (stereo unspecified) [FLECAINIDE] |  |  |  |  |  |  | Activity [18]: Toxic; Activity [19]: Toxic |
| O=C1c2cc(-c3cccc(OC(F)(F)F)c3)ccc2OCCN1Cc1ncccn1 |  | 0.717 | 2030 | 4.9 | 18 | 4.95 | Activity (Oryctolagus cuniculus [3]): 29%; inhibition at 3 µM (NaV1.5 [17]): 3% |
| O=C1c2cc(-c3ccccc3OC(F)(F)F)ccc2OCCN1Cc1ncccn1 | 26 |  |  |  |  |  |  |
| O=C1c2cc(-c3ccc(Cl)c(F)c3)ccc2OCCN1Cc1ncccn1 |  | 1.92 | 1610 | 1.63 | 23 | 5.5 | inhibition at 1 µM (NaV1.5 [20]): 8%; Activity (Oryctolagus cuniculus [3]): 58% |
| O=C1c2cc(-c3ccc(OC(F)(F)F)cc3)ccc2OCCN1Cc1ncccc1F |  | 3.23 | 160 | 1.48 | 82 | 2.48 | inhibition at 0.3 µM (NaV1.5 [21]): 23% |
| O=C1c2cc(-c3ccc(C(F)(F)F)cc3)ccc2OCCN1Cc1ncccn1 |  | 6.18 | 1080 | 3.52 | 60 | 5.8 | Activity (Oryctolagus cuniculus [3]): 62%; Activity (Oryctolagus cuniculus [22]): 88%; solubility [5]: 87 µM (≈ 34.7 µg/mL); Activity [23]: Non-Toxic; Activity (Oryctolagus cuniculus [24]): 38%; inhibition at 3 µM (NaV1.5 [17]): 27%; EC50 (Oryctolagus cuniculus [11]): 300 nM; Activity (Oryctolagus cuniculus [11]; time 60.0 min): Dose-dependent effect; Activity [25]: Non-Toxic; Activity [26]: Non-Toxic |
| COc1ccnc(CN2CCOc3ccc(-c4ccc(OC(F)(F)F)cc4)cc3C2=O)n1 |  | 1.45 | 970 | 4.52 | 60 | 6.58 | inhibition at 1 µM (NaV1.5 [20]): 27% |
| CS(=O)(=O)c1ccc(-c2ccc3c(c2)C(=O)N(Cc2ncccn2)CCO3)cc1 | 3 |  |  |  |  |  |  |
| O=C1c2cc(-c3ccc(OC(F)(F)F)cc3)ccc2OCCN1Cc1ccccn1 |  | 2.78 | 500 | 1.15 | 67 | 2.5 | solubility [5]: < 1 µM |
| O=c1c2cc(-c3ccc(C(F)(F)F)cc3)ccc2nnn1Cc1nnc(C2CC2)o1 | 51 |  |  |  |  |  | EC50 (Oryctolagus cuniculus [11]): 970 nM; Kp at 0.5 h [1]: 0.86 |
| O=C1c2cc(-c3ccc(Cl)cc3)ccc2OCCN1Cc1ncccn1 |  | 1.05 | 1620 | 1.6 | 31 | 3.23 | Activity (Oryctolagus cuniculus [3]): 68%; inhibition at 3 µM (NaV1.5 [17]): 17% |
| CC(=O)Nc1cc(OC(F)(F)F)ccc1-c1ccc2c(c1)C(=O)N(Cc1ncccn1)CCO2 | 4 |  |  |  |  |  |  |
| O=C1c2cc(-c3ccc(C(F)(F)F)cc3)ccc2CCN1Cc1ncccn1 |  | 5.33 | 2070 | 5.9 | 15 | 5.07 | Activity (Oryctolagus cuniculus [3]): 25%; solubility [5]: 28 µM (≈ 10.7 µg/mL) |
| O=C1c2cc(-c3ccc(OC(F)(F)F)cc3F)ccc2OCCN1Cc1ncccn1 |  | 2.6 | 1280 | 5.13 | 35 | 4.02 | Activity (Oryctolagus cuniculus [3]): 39%; inhibition at 3 µM (NaV1.5 [17]): 37% |
| O=C1c2cc(-c3cccc(C(F)(F)F)c3)ccc2OCCN1Cc1ncccn1 |  |  | 3030 |  |  |  |  |
